From PubChem BioAssay
Compounds with a hit are over-represented: about 2.3% of the library has one in this group of screens.
TRPC4 potent – allosterically enhances the mouse TRPC4 cation channel | Q9QUQ5 | HEK293 TRPC4beta/mu-opioid, DAMGO EC20, Fluo-4 Ca2+ flux; hits give high values | B-score at 10 µM | hit rate 0.42% among 310,000 | AID 2227;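 active = B-score of calcium response area above 5 SD of library B-scores, with initial fluorescence ratio within 5 SD of library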
Target sequence (Q9QUQ5 whole entry, looked up): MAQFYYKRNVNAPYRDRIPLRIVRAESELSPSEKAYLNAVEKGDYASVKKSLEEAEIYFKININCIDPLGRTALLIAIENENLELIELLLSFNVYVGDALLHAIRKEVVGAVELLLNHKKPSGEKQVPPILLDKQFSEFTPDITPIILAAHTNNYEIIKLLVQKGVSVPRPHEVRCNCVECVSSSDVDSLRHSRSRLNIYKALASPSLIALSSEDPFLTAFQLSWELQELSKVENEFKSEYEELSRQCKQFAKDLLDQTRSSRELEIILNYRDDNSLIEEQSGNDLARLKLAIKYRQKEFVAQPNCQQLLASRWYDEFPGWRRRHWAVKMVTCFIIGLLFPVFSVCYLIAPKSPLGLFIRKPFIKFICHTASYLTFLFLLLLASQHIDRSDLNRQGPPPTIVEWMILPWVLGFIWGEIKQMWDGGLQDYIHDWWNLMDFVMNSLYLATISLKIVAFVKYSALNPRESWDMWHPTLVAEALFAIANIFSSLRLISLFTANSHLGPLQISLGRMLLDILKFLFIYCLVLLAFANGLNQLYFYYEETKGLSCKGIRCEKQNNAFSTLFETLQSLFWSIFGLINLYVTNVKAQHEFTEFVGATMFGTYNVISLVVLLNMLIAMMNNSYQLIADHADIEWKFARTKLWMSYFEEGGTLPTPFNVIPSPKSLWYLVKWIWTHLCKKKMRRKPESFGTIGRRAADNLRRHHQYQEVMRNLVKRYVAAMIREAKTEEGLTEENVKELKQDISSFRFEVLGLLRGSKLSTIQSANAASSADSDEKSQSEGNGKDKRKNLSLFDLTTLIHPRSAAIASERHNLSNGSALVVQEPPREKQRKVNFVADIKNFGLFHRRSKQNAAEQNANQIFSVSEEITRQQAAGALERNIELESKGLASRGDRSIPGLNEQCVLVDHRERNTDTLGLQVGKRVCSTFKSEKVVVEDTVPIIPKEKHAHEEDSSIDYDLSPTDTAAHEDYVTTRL
TRPC6 activator – activators of mouse TRPC6 channel; hit rate 0.13% among 310,000; HEK293-TRPC6 membrane potential dye fluorescence; hits give high values; Q61143; B-score at 10 µM;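 active = B-score of the integrated fluorescence ratio above library mean plus 3 SD, and starting fluorescence ratio within library mean plus 5 SD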;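 note: higher score means more depolarization so channel activation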
TRPC4 inh – inhibitors of mouse TRPC4 channel; HEK293 TRPC4beta/mu-opioid, DAMGO-evoked Fluo4 calcium flux; hits give low values; hit rate 0.39% among 300,000; B-score at 10 µM;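 active = B-score over 3 SD under the library average, no early fluorescence shift, positive overall ratio signal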
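Material: HEK293 cells with stable TRPC4beta plus mu-opioid receptor expression / Probe or stimulus: DAMGO in two steps, submaximal then maximal / Compound: single concentration per test compound / Technique: kinetic Fluo4 fluorescence imaging of calcium influx / Read-out: per-well B score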
TRPC6 inh – blocks the mouse TRPC6 cation channel. Q61143. HEK293-TRPC6, membrane potential dye, ACh-evoked depolarization; hits give low values. B-score at 10 µM. hit rate 1.1% among 310,000;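 active = B-score under library mean minus 3 SD, initial fluorescence not abnormally high, positive integrated signal ratio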;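 note: B-score derived from integrated fluorescence ratio over the kinetic read; more negative B-score means stronger inhibition of depolarization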
TRPC4 act – opens the mouse TRPC4 cation channel; hit rate 0.49% among 310,000; B-score at 10 µM; AID 2237; HEK293 TRPC4beta/mu-opioid, Fluo4 calcium fluorescence; hits give high values;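 active = B-score above 5 SD of library B-scores, and initial fluorescence ratio not above library mean plus 5 SD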;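 note: positive B-score marks a calcium rise read as TRPC4 activation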
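System: HEK293 cells stably co-expressing mouse TRPC4beta and mu-opioid receptor; Schedule: Fluo4 dye loading 45 min at room temperature, 110 s recording; Detection: Fluo4 fluorescence, kinetic; Evaluation: B-scored integrated calcium fluorescence ratio; Controls: buffer (low) and maximal DAMGO (high).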
TRPC4 sel inh 2 – second selectivity test of TRPC6 inhibitors: effect on mouse TRPC4. shares compounds with TRPC6 inh. HEK293 TRPC4/MOR, membrane potential dye fluorescence; channel activated by saturating DAMGO dose. inhibition, % at 10 µM. hit rate 42% among 920. AID 2776;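 active = compounds whose fluorescence signal differed from control wells by over 3 SD, either direction, in both duplicate plates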
TRPC4 spec – selectivity of TRPC6 inhibitors: effect on mouse TRPC4 | activity change, negative = inhibition, % at 10 µM | AID 2777 | HEK293 TRPC4/mu-opioid, membrane potential fluorescence | hit rate 61% among 920 | shares compounds with TRPC6 inh;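 active = rise or fall in signal beyond 3 SD of buffer-only wells in both replicate plates, either sign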;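 note: integrated kinetic ratio of fluorescence range over baseline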
HEK293 MPD ctr 2-1 – parental HEK293 nonspecific activity of TRPC6 inhibitors, second screen. parental HEK293 membrane potential dye fluorescence; maximal acetylcholine challenge after compound addition. signal change vs control, % at 10 µM. shares compounds with TRPC6 inh. hit rate 31% among 920;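 active = membrane potential signal moving either way by over 3 SD of the maximum-effect control, in both duplicate plates, meaning non-specific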
HEK293 MPD ctr-1 – checks TRPC6 inhibitor effects in parental HEK293 cells. shares compounds with TRPC6 inh. parental HEK293 membrane potential dye fluorescence. membrane potential signal change, % at 10 µM. hit rate 60% among 920. AID 2780;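 active = membrane potential signal shifting up or down by more than 3 SD of buffer-only wells, on both duplicate plates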
HEK293 MPD ctr-2 – counter-screen for TRPC6 modulators: effect in parental HEK293 cells; shares compounds with TRPC6 inh; membrane potential dye fluorescence; membrane potential signal change, % at 10 µM; hit rate 51% among 2,400;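 active = membrane potential signal moves up or down beyond 5 SD from buffer-only wells, on both duplicate plates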
HEK293 MPD ctr 2-2 – second check of TRPC6 modulator effects in parental HEK293 cells; AID 488926; hit rate 14% among 2,400; membrane potential dye fluorescence; after compound, maximal acetylcholine stimulation; inhibition, % at 10 µM; shares compounds with TRPC6 inh;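 active = membrane potential signal drops by more than 5 SD from the mean control signal, in both duplicate plates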
TRPC4/MOR mod – mouse TRPC4 off-target activity of TRPC6 modulators | shares compounds with TRPC6 inh | HEK293 TRPC4/mu-opioid, membrane potential fluorescence | percent change from control (negative = decrease, positive = increase), % at 10 µM | hit rate 69% among 2,400 | AID 488927;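 active = membrane potential signal moved up or down beyond 5 SD of buffer control wells, in both duplicate plates, actives on both sides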
TRPC4/MOR inh 2 – mouse TRPC4 off-target activity of TRPC6 modulators, second screen; shares compounds with TRPC6 inh; HEK293 TRPC4/mu-opioid, membrane potential dye fluorescence; stimulated with maximal-effect DAMGO; inhibition, % at 10 µM; hit rate 55% among 2,400; AID 488928;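 active = drop in membrane potential signal beyond 5 SD of the control wells in both duplicate plates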;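 note: TRPC4 counter screen for TRPC6 hits run under conditions tuned for TRPC6 not TRPC4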
TRPC6 block conf – mouse TRPC6 inhibitor confirmation. shares compounds with TRPC6 inh. HEK293-TRPC6, membrane potential dye, ACh-evoked depolarization. inhibition, % at 10 µM. hit rate 43% among 3,300. AID 488960;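 active = fluorescence ratio falls more than 5 SD below the full-stimulation control mean, in both duplicate runs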;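 note: integrated fluorescence ratio of peak minus minimum over baseline after agonist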
TRPC6 act confirm – confirmation of mouse TRPC6 activators. shares compounds with TRPC6 inh. AID 488961. activation, % at 10 µM. hit rate 11% among 2,800. HEK293-TRPC6 membrane potential dye fluorescence, FDSS;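 active = ratio signal rise beyond 5 SD above unstimulated control wells' mean, seen in both duplicate runs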
Large screens that a line does not name were inactive (follow-up assays come after a bar, where shown).

CN1CCN(c2ccc(Cl)cc2NC(=O)c2cccc(S(=O)(=O)N(C)C)c2)CC1	TRPC6 inh -5.3 | HEK293 MPD ctr-2 inactive | HEK293 MPD ctr 2-2 inactive | TRPC4/MOR mod inactive | TRPC4/MOR inh 2 34% | TRPC6 block conf inactive | TRPC6 act confirm inactive
Cc1ccc(C)c(NC(=O)C2CCCN(c3cnccn3)C2)c1 (stereo unspecified)	none
O=c1c2ccccc2oc2ccc(C#CC3(O)CCCCC3)cc12	none
COc1cnc(-c2ccccn2)nc1Oc1cccc(Cl)c1	TRPC6 inh -5.5 | HEK293 MPD ctr-2 inactive | HEK293 MPD ctr 2-2 inactive | TRPC4/MOR mod inactive | TRPC4/MOR inh 2 inactive | TRPC6 block conf inactive | TRPC6 act confirm inactive
CNC(=S)NNC(=O)CSCc1c(Cl)cccc1Cl	none
O=S1(=O)CCC(n2nccc2-c2ccccc2)C1 (stereo unspecified)	none
CCC(=O)NCCc1cc2ccc(C)c(C)c2[nH]c1=O	none
COc1ccc(Nc2ccnc3ccccc23)cc1	TRPC6 inh -8.46 | TRPC4 sel inh 2 54.5% | TRPC4 spec -24.7% | HEK293 MPD ctr 2-1 inactive | HEK293 MPD ctr-1 -284.0% | TRPC6 block conf 53.8% | TRPC6 act confirm inactive
COc1ccc(N2CCN(C(=O)c3ccccc3F)CC2)c([N+](=O)[O-])c1	none
COc1ccc(/C=N/NC(=O)c2nn(-c3ccc(Cl)cc3)c(=O)c3c(N)scc23)cc1	TRPC6 inh -6 | HEK293 MPD ctr-2 -77% | HEK293 MPD ctr 2-2 inactive | TRPC4/MOR mod -22% | TRPC4/MOR inh 2 36% | TRPC6 block conf inactive | TRPC6 act confirm inactive
COc1ccc(OC)c(CNc2nc3ccccc3n2CCN2CCCCC2)c1	none
CC1=C(C)CC(C(=O)NCc2c(F)cccc2Cl)C(C(=O)O)C1 (stereo unspecified)	none
COc1cccc(CNC23CC4CC(CC(C4)C2)C3)c1OCc1ccccc1	TRPC6 activator 15, TRPC6 inh -7.8 | HEK293 MPD ctr-2 752% | HEK293 MPD ctr 2-2 inactive | TRPC4/MOR mod 147% | TRPC4/MOR inh 2 80% | TRPC6 block conf 78% | TRPC6 act confirm 241%
Cc1cccc(N2CCN(C(=O)C(C)n3nc(C)n4c(cc5occc54)c3=O)CC2)c1C (stereo unspecified)	TRPC6 inh -5.1 | HEK293 MPD ctr-2 inactive | HEK293 MPD ctr 2-2 inactive | TRPC4/MOR mod 14% | TRPC4/MOR inh 2 inactive | TRPC6 block conf inactive
